Screens as filed in PubChem BioAssay.
Hits are enriched below; roughly 2.3% of the tested compounds scored in any of these assays.
TbMetRS inhib = T. brucei MetRS inhibitors, primary screen, biochemical, luminescence; methionyl-tRNA synthetase (Trypanosoma brucei brucei); purified T. brucei MetRS, ATP depletion, Kinase-Glo luminescence; inhibition, % at 11.9 µM; hit rate 0.4% among 360,000;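 active = inhibition above a per-plate cutoff of the control wells' mean inhibition plus 3 SD, cut at about 5.5% in these data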;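 also: 0% = DMSO wells median and 100% = median of wells with control inhibitor compound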
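technique = Kinase-Glo luminescence, ATP depletion format | system = purified MetRS (methionyl-tRNA synthetase) enzyme from Trypanosoma brucei | timing = 15 min preincubation, 2 h reaction, all 25 °C | evaluation = percent inhibition versus plate control medians | dosing = single dose, 11.9 µM final nominal, 0.9% final DMSO | also added = substrates ATP, L-methionine and bulk Escherichia coli tRNA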
ADAM17 inh = ADAM17 inhibitors, primary screen, biochemical, QFRET | inhibition, % at 6.95 µM | recombinant ADAM17, EDANS/DABCYL FRET peptide cleavage | hit rate 0.83% among 370,000 | AID 720648, 2013;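 active = inhibition above the mean of compounds lying between control limits plus 3 SD, set per campaign, cut at about 8.5% in these data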;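 also: 0% = DMSO-only wells as the low control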
ADAM10 inh = human ADAM10 inhibitors, primary screen, biochemical, QFRET, HTS; hit rate 0.62% among 370,000; AID 720582, 2013; recombinant ADAM10, EDANS/DABCYL FRET peptide cleavage, 3 h; Disintegrin and metalloproteinase domain-containing protein 10 (Homo sapiens), O14672; inhibition, % at 7 µM;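 active = inhibition above a per-campaign cutoff equal to the mean of compounds falling between control-based bounds plus 3 SD, cut at about 20% in these data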;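 also: 0% = DMSO wells while the 100% control is not disclosed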
Target sequence (O14672 214-748 limits assumed): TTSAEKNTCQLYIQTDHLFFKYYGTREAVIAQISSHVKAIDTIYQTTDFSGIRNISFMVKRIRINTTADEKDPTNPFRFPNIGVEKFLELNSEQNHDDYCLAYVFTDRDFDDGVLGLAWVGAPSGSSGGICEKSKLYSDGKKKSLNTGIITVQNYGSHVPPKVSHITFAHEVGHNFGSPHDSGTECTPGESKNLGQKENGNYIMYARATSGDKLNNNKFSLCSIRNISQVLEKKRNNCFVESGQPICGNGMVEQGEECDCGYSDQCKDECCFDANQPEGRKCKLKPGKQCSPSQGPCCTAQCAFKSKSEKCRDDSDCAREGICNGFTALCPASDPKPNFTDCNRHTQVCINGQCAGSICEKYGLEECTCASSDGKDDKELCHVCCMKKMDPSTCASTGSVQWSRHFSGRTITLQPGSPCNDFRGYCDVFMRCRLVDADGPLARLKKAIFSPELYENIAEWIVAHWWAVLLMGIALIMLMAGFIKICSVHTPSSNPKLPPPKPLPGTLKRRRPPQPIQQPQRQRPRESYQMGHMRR
PLCg1 inh = PLC-gamma1 enzyme inhibitors, primary screen, biochemical, fluorescence, purified enzyme; inhibition, % at 12.2 µM; fluorogenic substrate; 1-phosphatidylinositol 4,5-bisphosphate phosphodiesterase gamma-1 (Homo sapiens), P19174; hit rate 0.84% among 370,000; in the data active = inhibition above about 9.5%
PLCb3 inh = human PLC-beta3 inhibitors, primary screen, biochemical, fluorescence | Purified PLC-beta3, fluorogenic substrate | 1-phosphatidylinositol 4,5-bisphosphate phosphodiesterase beta-3 (Homo sapiens), Q01970 | inhibition, % at 12.2 µM | AID 720704, 2013 | hit rate 0.18% among 370,000; in the data active = inhibition above about 11%;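 also: 0% = median of compound wells on plate and 100% = full blocker control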
TbMetRS confirm = T. brucei MetRS inhibitors, confirmation, biochemical, luminescence; shares compounds with TbMetRS inhib; T. brucei MetRS enzyme, luminescence (ATP depletion); inhibition, % at 11.9 µM; hit rate 93% among 1,400; in the data active = inhibition above about 7%
Jurkat tox = Jurkat T cell cytotoxicity, cytotoxicity control for T. brucei MetRS inhibitor project, luminescence, high throughput; shares compounds with TbMetRS inhib; Jurkat cells viability, ATP luminescence; hit rate 12% among 1,400; inhibition, % at 8.3 µM; in the data active = inhibition above about 15%;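 also: 0% = vehicle and 100% = reference inhibitor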
Tb MetRS inh FP = T. brucei MetRS inhibitors, orthogonal assay for T. brucei MetRS inhibitor project, biochemical, fluorescence polarization | purified T. brucei MetRS | shares compounds with TbMetRS inhib | inhibition, % at 11.9 µM | hit rate 44% among 1,400 | AID 651607, 2012; in the data active = inhibition above about 17%;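 also: 0% = vehicle wells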
Numbers without * were called inactive; i = inactive; . = no result shown.

SMILES	TbMetRS inhib	ADAM17 inh	ADAM10 inh	PLCg1 inh	PLCb3 inh	TbMetRS confirm	Jurkat tox	Tb MetRS inh FP
C=CCSc1nc2c(c(C3CC=CCC3)c1C#N)CCC2 (configuration not stated)	-1	-4	-4	0	2	.	.	.
COc1cccc(N=C2SC(CC(=O)Nc3ccccc3)C(=O)N2Cc2ccccn2)c1 (configuration not stated)	6.6*	2	17	1	-7	11*	3	9
CCN1CCCC1CNC(=O)c1cc(COc2ccc(C)c(C)c2)on1 (configuration not stated)	0	-3	-6	-4	-10	.	.	.
O=C(CNC(=O)c1ccc(Cl)cc1Cl)Nc1ccc(F)cc1	10*	-4	1	0	-6	27*	-1	14
O=C(CSc1n[nH]c(-c2ccccc2)n1)Nc1ccc(F)cc1F	0	0	2	0	-6	.	.	.
C[C@H]1CN([C@@H](C)CO)C(=O)CCCn2nncc2CO[C@H]1CN(C)S(=O)(=O)c1ccc(Oc2ccccc2)nc1	0	-2	-4	-1	1	.	.	.
CCOCCn1c(CC)nc2ccccc21	0	-7	-3	0	-7	.	.	.
CC(=O)c1cccc(NC(=O)CSc2nnc(C(C)N(C)C)n2Cc2ccccc2)c1 (configuration not stated)	5.6*	-2	-7	0	-7	2	3	-3
C[C@H](O)[C@@H]1C(=O)N2CCc3c([nH]c4ccccc34)[C@@H]2C[C@@H]1N(C)C(=O)Nc1cccc2ccccc12	1	-343	i	-398	i	.	.	.
CCc1c(O)nc(SCC(=O)Nc2ccccc2)n(-c2ccccc2)c1=O	-1	-1	7	2	3	.	.	.
O=C(Cc1ccccc1)NCC(=O)Nc1cccc(Cl)c1	0	1	-12	0	-3	.	.	.
CC(C)(C)c1ccc(C(=O)N2CCC2(C)C(=O)Nc2cccc(C#N)c2)cc1 (configuration not stated)	2	5	6	-1	3	.	.	.
O=C(NCc1ccc2c(c1)OCO2)C1CC(=O)N(c2ccc(Cl)cc2)C1 (configuration not stated)	8.9*	-1	-6	-1	-7	16*	2	8
O=C(NCc1nc(-c2ccc(C(F)(F)F)cc2)no1)Nc1cc(Cl)cc(Cl)c1	-1	-2	0	1	-5	.	.	.
O=C(C(=O)N1CCN(Cc2ccc3c(c2)OCO3)CC1)c1c[nH]c2ccccc12	9.6*	4	3	2	-4	25*	7	8
O=C(/C=C(\Nc1cccc(F)c1)c1ccccc1)c1ccccc1	.	-3	-7	0	2	.	.	.
O=C(NCCC1=CCCCC1)c1ccc(-n2cncn2)c([N+](=O)[O-])c1	15*	-2	-9	0	-6	32*	-1	20*
Cc1cc(-c2ccc(C(C)C)c(S(=O)(=O)N3CCC(C)CC3)c2)on1	-1	2	10	-4	-11	.	.	.
CCC(CO)Oc1cc(NCc2ccc(Cl)cc2)c2ncn(C(C)C)c2c1 (configuration not stated)	0	-9	-10	-47	-57	.	.	.
CCN(CC)S(=O)(=O)c1cc(NC(=O)c2ccc(-n3cncn3)c([N+](=O)[O-])c2)ccc1C	18*	5	19	7	-3	47*	35*	39*
CCOC(=O)c1c(C)[nH]c(C)c1S(=O)(=O)NCCCN1CCOCC1	0	0	0	0	-8	.	.	.
Cc1ccc(S(=O)(=O)Nc2ccccc2F)cc1C(=O)NNC(=O)c1ccccc1O	0	-8	2	-1	-9	.	.	.
C[C@H](O)[C@@H]1C(=O)N2CCc3c([nH]c4ccccc34)[C@@H]2C[C@@H]1N(C)Cc1ccc2c(c1)OCO2	89*	-197	i	-211	-317	102*	0	83*
C[C@H](O)[C@@H]1C(=O)N2CCc3c([nH]c4ccccc34)[C@@H]2C[C@@H]1N(C)S(=O)(=O)c1ccccc1	27*	i	i	i	i	23*	5	8
O=C(NCCc1ccncc1)Nc1ccc(Cl)cc1	6.2*	0	3	5	7	14*	-1	0
SMILES	TbMetRS inhib	ADAM17 inh	ADAM10 inh	PLCg1 inh	PLCb3 inh	TbMetRS confirm	Jurkat tox	Tb MetRS inh FP
O=C1CCC(C(=O)OCc2cc(=O)oc3ccc4ccccc4c23)=NN1	0	-244	i	-149	-209	.	.	.
O=C(O)CCCCCn1c(O)c(C=C2N=c3ccccc3=N2)sc1=S	8.8*	-13	-22	-27	-28	25*	-4	12
O=C(CNS(=O)(=O)c1ccc([N+](=O)[O-])cc1)N/N=C/c1ccc(O)cc1O	16*	0	-8	-2	-7	36*	46*	22*
COC(=O)[C@]12C[C@H](CC(=O)NCc3cccc4ccccc34)C(=O)N(Cc3cccc4ccccc34)C1=C[C@H](COCc1ccccc1)O[C@@H]2C	.	4	12	2	-3	.	.	.
CCN(CC)c1ccc(NC(=O)c2cccc(C)c2)cc1S(=O)(=O)Nc1ccccc1OC	-1	13*	25*	-4	-3	.	.	.
CCCCCCCSc1ncnc2[nH]ncc12	0	12*	19	-1	6	.	.	.
Nc1ncnc2c1ncn2[C@@H]1O[C@H](CNS(=O)(=O)c2ccc3c(c2)CCN(C(=O)C(F)(F)F)C3)[C@@H](O)[C@H]1O	8.7*	-5	-14	3	-3	17*	16*	9
CC(=O)Nc1ccc(NC(=O)CCOc2ccccc2C)cc1	0	1	-5	-2	-2	.	.	.
O=C(CSc1ccc(-c2nc3ccccc3[nH]2)cn1)N1CCN(C(=O)c2ccco2)CC1	7.8*	-48	-153	-20	-34	15*	15*	12
Cc1cc(=O)n2c(n1)NC(=NCc1ccccc1)NC2c1ccccc1 (configuration not stated)	8.5*	-1	-6	-3	-6	18*	1	11
Cc1ccccc1-c1cnc(C(O)c2cc(Cl)cc(Cl)c2)[nH]1 (configuration not stated)	53*	3	0	2	2	81*	6	57*
O=C(C(=O)N1CCCc2ccccc21)c1c[nH]c2ccccc12	8.2*	0	-2	2	1	13*	7	3
O=C(CC1C(=O)N(c2ccc(Cl)cc2)C(=S)N1CCc1ccncc1)Nc1ccc(F)cc1 (configuration not stated)	21*	4	18	5	5	23*	2	23*
CCCn1cnc2cc(NCc3cccc(OC)c3O)ccc21	8.4*	-5	-29	-29	-39	15*	0	3
COc1ccc(OC)c(-n2c(-c3ccc(C)cc3)n[nH]c2=S)c1	0	-7	-5	-2	-3	.	.	.
COC(=O)CCC(NC(=O)c1cc(-c2ccc3c(c2)OCCO3)oc1C)C(=O)OC (configuration not stated)	-1	0	0	-7	-7	.	.	.
